Results published in ChEMBL document CHEMBL4017544 (J Med Chem, 2017).
Active and inactive are the calls of the source. The calls are words filed in the database; no cut-off is given here.

Columns and labels:
[1] = Clearance in Sprague-Dawley rat at 10 mg/kg, iv measured up to 24 hrs by LC-MS/MS analysis; type: ADME, organism-based; details: in vivo
In short: (§1)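 Rats dosed intravenously at 10 mg/kg; blood drawn from suborbital vein at 0, 2, 5, 15, 30, 60 min and 1.5, 2, 4, 6, 8, 12, 24 h; plasma levels by LC-MS/MS; parameters from concentration–time profiles, mean ± SD, n = 3.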

[2] = molecular target: T1, Inhibitor of nuclear factor kappa-B kinase subunit beta (Homo sapiens) (UniProt O14920); assay: Inhibition of IKKbeta (unknown origin) transfected in HEK293 cells assessed as reduction in TNFalpha-induced upregulation of MCP1 mRNA expression at 200 to 1000 nM administered 6 hrs after TNFalpha stimulation measured for 24 hrs by quantitative RT-PCR method
T1 sequence (whole entry): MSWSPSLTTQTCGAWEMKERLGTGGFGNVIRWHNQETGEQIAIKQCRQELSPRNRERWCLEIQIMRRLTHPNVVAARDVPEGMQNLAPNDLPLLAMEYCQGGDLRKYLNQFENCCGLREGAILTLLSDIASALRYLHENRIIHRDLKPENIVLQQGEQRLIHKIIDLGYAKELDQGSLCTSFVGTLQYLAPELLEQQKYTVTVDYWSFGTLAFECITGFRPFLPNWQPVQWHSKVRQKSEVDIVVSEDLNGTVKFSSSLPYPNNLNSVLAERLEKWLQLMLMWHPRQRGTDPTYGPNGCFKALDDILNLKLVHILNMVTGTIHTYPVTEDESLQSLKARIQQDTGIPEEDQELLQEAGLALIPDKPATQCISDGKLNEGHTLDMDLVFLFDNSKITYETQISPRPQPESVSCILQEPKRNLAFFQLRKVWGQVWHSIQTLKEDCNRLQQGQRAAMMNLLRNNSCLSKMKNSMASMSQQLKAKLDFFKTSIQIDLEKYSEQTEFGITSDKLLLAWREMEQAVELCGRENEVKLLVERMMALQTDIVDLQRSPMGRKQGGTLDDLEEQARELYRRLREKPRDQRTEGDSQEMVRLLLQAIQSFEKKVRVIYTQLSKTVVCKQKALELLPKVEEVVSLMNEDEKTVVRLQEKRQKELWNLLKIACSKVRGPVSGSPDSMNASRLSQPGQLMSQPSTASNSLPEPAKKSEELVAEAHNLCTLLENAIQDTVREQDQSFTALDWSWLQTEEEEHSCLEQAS

[3] = molecular target: T1, Inhibitor of nuclear factor kappa-B kinase subunit beta (Homo sapiens); assay: Inhibition of IKKbeta (unknown origin) transfected in HEK293 cells assessed as reduction in TNFalpha-induced upregulation of COX2 mRNA expression at 200 to 1000 nM administered 6 hrs after TNFalpha stimulation measured for 24 hrs by quantitative RT-PCR analysis; type: cell-based
In short: (§2)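 HEK293 cells pretreated with TNF-α (10 ng/mL) for 6 h, then given compound at 200 or 1000 nM for 24 h, in triplicate; iNOS, COX2 and MCP-1 mRNA relative to GAPDH by quantitative RT-PCR, 2−ΔΔCt method; mean ± SD from three experiments.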

H9c2 = assay: Cytotoxicity against rat H9c2 cells assessed as reduction in cell viability after 24 hrs by MTT assay; type: cell-based; details: H9c2, 24 h
In short: (§3)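 HEK293 or H9C2 cells grown in high-glucose DMEM with 10% FBS, exposed to compound for 24 h; viability by MTT, IC50 calculated.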

[4] = molecular target: Kelch-like ECH-associated protein 1 (Homo sapiens) (UniProt Q14145); assay: Inhibition of Keap1/Nrf2 (unknown origin) interaction transfected in HEK293 cells assessed as upregulation of HO-1 mRNA expression at 200 to 1000 nM after 48 hrs by quantitative RT-PCR analysis; type: cell-based
Chain of Kelch-like ECH-associated protein 1 (Homo sapiens) (Q14145 whole entry): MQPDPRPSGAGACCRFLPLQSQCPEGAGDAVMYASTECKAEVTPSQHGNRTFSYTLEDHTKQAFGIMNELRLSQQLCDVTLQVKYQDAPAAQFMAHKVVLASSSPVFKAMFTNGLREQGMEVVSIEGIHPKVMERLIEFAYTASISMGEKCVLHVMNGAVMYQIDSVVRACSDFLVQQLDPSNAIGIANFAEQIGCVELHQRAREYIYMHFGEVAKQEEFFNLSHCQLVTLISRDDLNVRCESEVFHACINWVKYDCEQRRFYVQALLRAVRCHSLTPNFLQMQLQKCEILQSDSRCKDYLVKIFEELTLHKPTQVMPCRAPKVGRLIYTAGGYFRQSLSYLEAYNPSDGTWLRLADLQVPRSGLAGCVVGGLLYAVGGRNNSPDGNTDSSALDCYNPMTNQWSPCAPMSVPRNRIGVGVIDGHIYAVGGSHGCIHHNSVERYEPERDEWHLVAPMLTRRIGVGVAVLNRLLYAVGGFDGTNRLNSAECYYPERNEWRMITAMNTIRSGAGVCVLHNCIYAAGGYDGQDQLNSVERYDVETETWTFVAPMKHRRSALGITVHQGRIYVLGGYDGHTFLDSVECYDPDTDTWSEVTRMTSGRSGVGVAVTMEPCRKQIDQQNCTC
In short: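 HEK293 cells (ATCC; high-glucose DMEM, 10% FBS) were treated in triplicate for 48 h. For the reporter read-out, cells were transfected with an ARE-dependent luciferase plasmid and luciferase activity was measured. For mRNA, total RNA was extracted with TRIzol and reverse transcribed, and target transcripts were quantified by qRT-PCR relative to GAPDH using the 2−ΔΔCt method. Three independent experiments, mean ± SD.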

[5] = Cmax in Sprague-Dawley rat at 10 mg/kg, iv measured up to 24 hrs by LC-MS/MS analysis; type: ADME, organism-based; set-up: dose 10 mg/kg, route intravenous; details: in vivo; in short: as §1
[6] = molecular target: T1, Inhibitor of nuclear factor kappa-B kinase subunit beta (Homo sapiens); assay: Inhibition of IKKbeta (unknown origin) transfected in HEK293 cells assessed as reduction in TNFalpha-induced upregulation of iNOS mRNA expression at 200 to 1000 nM administered 6 hrs after TNFalpha stimulation measured for 24 hrs by quantitative RT-PCR analysis; type: cell-based; in short: as §2
HEK293 = assay: Cytotoxicity against HEK293 cells assessed as reduction in cell viability after 24 hrs by MTT assay; type: cell-based; details: Homo sapiens, HEK293, 24 h; in short: as §3
[7] = molecular target: T1, Inhibitor of nuclear factor kappa-B kinase subunit beta (Homo sapiens); assay: Inhibition of IKKbeta (unknown origin) transfected in HEK293 cells assessed as TNFalpha-induced NFkappaB activation at 200 to 1000 nM administered 6 hrs after TNFalpha stimulation measured for 24 hrs by NFkappaB-driven luciferase reporter gene assay; type: cell-based
In short: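 HEK293 cells transfected with an NF-κB-driven luciferase reporter, stimulated with TNF-α and treated in triplicate; luciferase read with a dual-luciferase system.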

[8] = molecular target: T1, Inhibitor of nuclear factor kappa-B kinase subunit beta (Homo sapiens); assay: Inhibition of IKKbeta (unknown origin) transfected in HEK293 cells assessed as reduction in TNFalpha-induced upregulation of iNOS protein expression at 200 to 1000 nM administered 6 hrs after TNFalpha stimulation measured for 24 hrs by Western blot method; type: cell-based
In short: (§4)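 HEK293 cells pretreated with TNF-α (10 ng/mL) for 6 h, then given compound at 200 or 1000 nM for 24 h, in triplicate; nuclear and cytosolic p65, iNOS and COX2 protein by western blot; mean ± SD from three experiments.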

[9] = molecular target: T1, Inhibitor of nuclear factor kappa-B kinase subunit beta (Homo sapiens); assay: Inhibition of IKKbeta (unknown origin) transfected in HEK293 cells assessed as mitigation of TNFalpha-induced increase in ratio of nuclear to cytosolic p65 at 200 to 1000 nM administered 6 hrs after TNFalpha stimulation measured for 24 hrs by Western blot method; type: cell-based; in short: as §4
[10] = molecular target: T1, Inhibitor of nuclear factor kappa-B kinase subunit beta (Homo sapiens); assay: Inhibition of IKKbeta (unknown origin) transfected in HEK293 cells assessed as reduction in TNFalpha-induced upregulation of COX2 protein expression at 200 to 1000 nM administered 6 hrs after TNFalpha stimulation measured for 24 hrs by Western blot method; type: cell-based; in short: as §4
[11] = Acute toxicity in ip dosed ICR mouse assessed as lethality administered daily for 7 days; type: organism-based; details: in vivo
In short: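 Intraperitoneal dosing of ICR mice once daily for 7 days, with top doses up to 600 or 1000 mg/kg depending on the compound. Lethality was recorded and expressed as an LD50 (mg/kg).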

[12] = molecular target: T1, Inhibitor of nuclear factor kappa-B kinase subunit beta (Homo sapiens); assay: Inhibition of IKKbeta (unknown origin) transfected in HEK293 cells assessed as reduction in TNFalpha-induced upregulation of MCP1 mRNA expression at 200 to 1000 nM administered 6 hrs after TNFalpha stimulation measured for 24 hrs by quantitative RT-PCR analysis; type: cell-based; in short: as §2

SMILES	clearance [1]	inhibition [2]	inhibition [3]	IC50 (H9c2)	inhibition [4]	Cmax [5]	inhibition [6]	IC50 (HEK293)	inhibition [7]	inhibition [8]	inhibition [9]	inhibition [10]	LD50 at 168 h [11]	inhibition [12]
COC(=O)[C@]12CCC(C)(C)C[C@H]1[C@H]1C(=O)C=C3[C@@]4(C)C=C(C#N)C(=O)C(C)(C)[C@@H]4CC[C@@]3(C)[C@]1(C)CC2 [BARDOXOLONE METHYL]	78 mL/min/kg	Active	Active	5.2 µM	Active	5020 ng/mL	Active	2.2 µM	Active	Active	Active	Active	425 mg/kg	Active
COC(=O)[C@@H](N)CCC(=O)Nc1ccc(COC2=C(C#N)[C@H](O)[C@]3(C)C4=CC(=O)[C@@H]5[C@@H]6CC(C)(C)CC[C@]6(C(=O)OC)CC[C@@]5(C)[C@]4(C)CC[C@H]3C2(C)C)cc1	340 mL/min/kg	Active	Active	112 µM	Active	3020 ng/mL	Active	56.5 µM	Active	Active	Active	Active	886 mg/kg	Active
